Source: PubChem
Shown is part of a subset that was picked to be rich in hits.
pCIP destab: lowers stability of the mouse p/CIP coactivator protein; Q05BA5; AID 1984; decrease of EGFP signal, % at 10 µM; F442A p/CIP-EGFP cells, EGFP fluorescence, 16 h; 290,000 tested, 0.01% active;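 active = EGFP signal decrease of at least 30% at 10 µM or well 3 SD below plate mean, unless failing retest; inactive = the rest, including hits failing retest or dose response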
V-ATPase pH: yeast V-ATPase proton transport regulation by pHLuorin; response, % at 10 µM; AID 504577; 350,000 tested, 0.37% active; S. cerevisiae, pHLuorin cytosolic pH fluorescence; in the data active = response mostly above about 7.3%, no sharp cut-off; inactive = mostly below about 5.4%; also: actives read high
ABCB6 inh MLPCN: inhibitors of human ABC transporter ABCB6. Q9NP58. K562-ABCB6 porphyrin accumulation, flow cytometry, 1 h; stronger effect = lower value. fluorescence ratio to DMSO, % at 10 µM. 360,000 tested, 0.19% active. AID 602162;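 active = fluorescence ratio to DMSO below 75%, the collection mean minus 3 SD; inconclusive = too few cells collected in the well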;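 also: signal is porphyrin accumulated inside mitochondria; lower ratio means ABCB6 inhibition with less porphyrin fluorescence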
Cl transport mod: KCC2 (human) Cl- transport modulation; 190,000 tested, 2.2% active; Q9H2X9; B-score of Tl+ flux slope (higher = more flux/activation; lower = inhibition) at 10 µM; AID 1456; KCC2 cells, thallium flux FluoZin-2 fluorescence;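 active = thallium flux slope and its plate-corrected score both differing from the plate sample mean at a set confidence after two filtering rounds, in either direction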;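 also: slope of fluorescence scaled to starting intensity during 10 to 20 s after thallium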
Target sequence (Q9H2X9 whole entry, looked up): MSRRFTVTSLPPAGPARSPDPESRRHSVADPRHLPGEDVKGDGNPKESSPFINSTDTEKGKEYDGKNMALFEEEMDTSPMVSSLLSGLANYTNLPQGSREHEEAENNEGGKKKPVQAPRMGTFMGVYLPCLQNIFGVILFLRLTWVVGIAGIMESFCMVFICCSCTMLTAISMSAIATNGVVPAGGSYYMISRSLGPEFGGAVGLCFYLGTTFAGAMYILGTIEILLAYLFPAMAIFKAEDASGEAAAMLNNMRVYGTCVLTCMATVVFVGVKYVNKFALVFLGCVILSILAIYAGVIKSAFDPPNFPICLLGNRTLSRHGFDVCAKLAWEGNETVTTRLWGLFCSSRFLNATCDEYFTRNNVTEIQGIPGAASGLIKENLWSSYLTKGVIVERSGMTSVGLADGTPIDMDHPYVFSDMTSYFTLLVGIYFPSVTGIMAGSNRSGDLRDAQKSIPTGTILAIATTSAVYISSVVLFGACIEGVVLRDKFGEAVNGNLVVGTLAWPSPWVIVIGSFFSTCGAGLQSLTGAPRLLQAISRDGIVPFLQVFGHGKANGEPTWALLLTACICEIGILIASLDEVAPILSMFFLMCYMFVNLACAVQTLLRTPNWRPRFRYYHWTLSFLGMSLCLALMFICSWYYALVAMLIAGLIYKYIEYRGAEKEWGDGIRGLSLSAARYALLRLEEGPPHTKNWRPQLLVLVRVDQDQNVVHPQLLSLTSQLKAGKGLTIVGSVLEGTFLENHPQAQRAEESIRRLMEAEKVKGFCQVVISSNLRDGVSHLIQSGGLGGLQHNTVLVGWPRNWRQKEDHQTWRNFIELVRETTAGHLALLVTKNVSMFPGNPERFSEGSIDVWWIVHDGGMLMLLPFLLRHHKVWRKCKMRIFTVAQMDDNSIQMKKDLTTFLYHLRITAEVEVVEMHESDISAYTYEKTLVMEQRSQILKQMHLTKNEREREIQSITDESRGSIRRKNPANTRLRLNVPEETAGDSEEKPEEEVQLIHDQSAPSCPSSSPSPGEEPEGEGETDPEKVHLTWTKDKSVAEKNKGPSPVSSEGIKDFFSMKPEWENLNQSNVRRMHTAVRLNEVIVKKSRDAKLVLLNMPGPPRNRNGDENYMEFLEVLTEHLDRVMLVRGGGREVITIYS
Dynein transport: blocks dynein driven cargo transport along microtubules; 3617.4 mouse cells, GR-EGFP nuclear translocation imaging; test concentration mostly 20 µM; stimulated with dexamethasone, 1 µM; stronger effect = lower value; z-score, hits read low; 220,000 tested, 0.47% active; AID 1381;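 active = plate z-score of nuclear minus cytoplasmic receptor signal below a set negative limit, without overly bright fluorescence or cell loss, cut at about -3.5 in these data, passing the limit was not always enough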;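 also: z-score of nuclear minus cytoplasmic ring GR-EGFP intensity difference per well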
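Medium: Induction medium lacking tetracycline, stripped serum | Probe or stimulus: 1.0 µM final dexamethasone stimulus | Schedule: 48 h induction, then 1 h compound, then 30 min agonist, 37 °C | Signal: Automated 10x imaging of fixed Hoechst-stained cells | Evaluation: Per-cell GR-EGFP intensity, nucleus versus surrounding cytoplasmic ring, well-averaged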
KCC2 secondary: KCC2 (human) modulation, secondary assay; shares compounds with Cl transport mod; normalised thallium flux (F/F0 slope) at 10 µM; 3,700 tested, 15% active; HEK293-KCC2, thallium flux, FluoZin2 fluorescence; stronger effect = higher value;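 active = thallium flux slope above the same plate's solvent-only control mean plus 3 SD; inconclusive = the two replicate wells disagree; inactive = no significant difference from solvent-only control wells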
KCC2 bumet counter: bumetanide-insensitive thallium flux in KCC2 cells with ouabain, counter-screen; AID 1714; shares compounds with Cl transport mod; normalized thallium flux at 10 µM; HEK293-KCC2 + bumetanide/ouabain, thallium flux FluoZin2; stronger effect = higher value; 3,700 tested, 49% active;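 active = thallium entry rate above the same plate's blocked-transporter control wells by more than 3 SD; inconclusive = the two repeat wells disagree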;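 also: raw slope of fluorescence over initial fluorescence between 10 and 20 s after thallium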
KCC2 sec2: KCC2 (human) modulation, second secondary assay | shares compounds with Cl transport mod | HEK293-KCC2, thallium flux FluoZin2 fluorescence; actives lie on both sides; F/F0 rise rate, 10–20 s post-thallium | normalized thallium flux at 10 µM | 3,700 tested, 23% active | AID 1715;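 active = thallium flux slope more than 3 SD above or below the plate's solvent-only control mean, mostly below; inconclusive = the two repeat wells disagreed; inactive = no significant shift from solvent-only controls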
HEK293 Tl flux: counter-screen for KCC2 modulators: effect in parental HEK293 cells. 3,700 tested, 46% active. thallium flux FluoZin2, ouabain; baseline-ratio fluorescence slope, 10–20 s after thallium. thallium flux rate (normalised fluorescence) at 10 µM. shares compounds with Cl transport mod;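 active = thallium flux rate significantly above the same plate's solvent-only control wells, beyond their mean plus 3 SD; inconclusive = the two replicate wells gave conflicting results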
KCC2 retest ouab: KCC2 (human) modulation, ouabain retest | shares compounds with Cl transport mod | HEK293-KCC2, thallium flux FluoZin2 fluorescence; bidirectional: low = inhibitor, high = activator | raw Tl+ flux slope (below DMSO = inhibition, above = activation) at 10 µM | 3,700 tested, 48% active | AID 1717;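 active = thallium flux slope beyond 3 SD from same-plate DMSO control mean in most replicates, usually higher, sometimes lower; inconclusive = repeat tests gave conflicting results; inactive = no significant difference from controls in most replicates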;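 also: slope of initial-normalized fluorescence between seconds 10 and 20 after thallium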
HEK counter2: parental HEK flux effect, counter-screen 2 | shares compounds with Cl transport mod | HEK293 parental, thallium flux FluoZin-2 fluorescence slope | thallium flux slope at 10 µM | 3,700 tested, 33% active | AID 1718;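 active = thallium flux slope above the same plate's solvent-control mean plus 3 SD in both duplicate wells; inconclusive = duplicate wells that disagreed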;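 also: run without ouabain in cells lacking the KCC2 cotransporter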
A number is an active result; . = inactive; ? = inconclusive; / = no result given.

SMILES	pCIP destab	V-ATPase pH	ABCB6 inh MLPCN	Cl transport mod	Dynein transport	KCC2 secondary	KCC2 bumet counter	KCC2 sec2	HEK293 Tl flux	KCC2 retest ouab	HEK counter2
CCOc1ccccc1NC(=O)CSc1nnnn1Cc1ccccc1	.	.	.	-2.6	.	.	.	.	.	?	.
O=[N+]([O-])c1ccccc1/C=C/C=N/n1c(-c2ccc(Cl)cc2)n[nH]c1=S	.	.	.	3.6	.	.	0.0092	.	0.01	?	0.012
COC(=O)c1ccc2c(c1C(=O)OC)CN(S(=O)(=O)C(C)(C)C)[C@H]2CCO	/	.	.	/	/	/	/	/	/	/	/
O=C(O)c1ccccc1-c1nc(-c2ccccc2)c(-c2ccccc2)[nH]1	.	.	.	.	.	/	/	/	/	/	/
Cc1cc(-c2cccs2)c(C#N)c(=S)[nH]1	.	.	.	33	.	0.024	0.034	?	?	0.038	?
Cc1ccc(C2(C)NC(=O)N(CCOc3ccccc3)C2=O)cc1 (stereo not given)	.	.	.	.	.	/	/	/	/	/	/
Cc1ccc(-c2ccc(CCC(=O)O)n2C(C)C)cc1	.	.	.	-4.4	.	.	.	.	.	.	.
O=C(CSc1nccc2ccccc12)N1CCN(c2ccccn2)CC1	.	.	.	-3.3	.	.	.	.	.	0.015	.
CCCc1c(-c2ccc(F)cc2F)ncn1Cc1ccccc1OC	/	/	.	/	/	/	/	/	/	/	/
O=C(CCCn1c(=S)[nH]c2ccccc2c1=O)N1CCCCC1	.	.	.	.	.	/	/	/	/	/	/
CC(CCc1ccccc1)NC(=S)NC(=O)c1ccco1 (stereo not given)	.	.	.	103	.	0.035	0.09	0.07	0.07	0.076	0.068
O=C1c2ccccc2-c2cccc(NS(=O)(=O)c3ccc(C(F)(F)F)cc3)c21	.	.	.	/	.	?	0.076	?	0.023	0.039	0.016
FC(F)(F)c1cccc(NCc2n[nH]c(=S)n2C2CCCCC2)c1	.	.	.	5.94	.	.	0.0195	.	?	?	.
CN1C/C(=C/c2ccncc2)C(=O)/C(=C/c2ccncc2)C1	.	.	.	/	/	/	/	/	/	/	/
COc1cccc(C(C)(O)c2nc(-c3cc(F)cc(F)c3)cs2)c1 (stereo not given)	/	/	.	/	/	/	/	/	/	/	/
O=C(OCc1cnc(Cl)s1)c1ccccc1Cl	.	.	.	.	.	/	/	/	/	/	/
CCOc1ccc(NC(=S)NNC(=O)c2cc(Br)ccc2Cl)cc1	.	.	.	8.52	.	.	0.0413	.	?	0.0345	.
O=C(Cn1cnc2c(nnn2-c2ccccc2)c1=O)NCc1ccco1	.	.	.	.	.	/	/	/	/	/	/
Cc1cccc(NC(=S)NC(=O)c2ccc(Br)o2)c1C	.	.	.	71	.	0.05	0.1	0.054	0.14	0.12	0.057
Cc1ccccc1-n1nc2c(c1NC(=O)C1CC1)CS(=O)(=O)C2	/	.	.	/	/	/	/	/	/	/	/
CC1(C(=O)NS(=O)(=O)c2ccc(Cl)cc2)CCN1C(=O)CC1CC1 (stereo not given)	/	/	.	/	/	/	/	/	/	/	/
C/C(=N\NC(=S)Nc1ccccc1)C1Cc2ccccc2C(=O)O1 (stereo not given)	.	.	.	6.6	.	.	0.0105	.	0.0113	.	0.0126
CC(=O)N1CCN(C(=O)OC2CC3CC2[C@H]2CCCCN2C3=O)CC1 (stereo not given in full)	/	/	.	/	/	/	/	/	/	/	/
CC(C)Cn1c(-c2ccc(C#N)cc2)nc2c1c(=O)[nH]c(=O)n2CC(C)C	.	.	.	/	.	.	.	.	.	.	.
CN(C(=O)COc1cc(=O)n(C)c2ccccc12)c1ccc(Cl)cc1	.	.	.	/	.	/	/	/	/	/	/
SMILES	pCIP destab	V-ATPase pH	ABCB6 inh MLPCN	Cl transport mod	Dynein transport	KCC2 secondary	KCC2 bumet counter	KCC2 sec2	HEK293 Tl flux	KCC2 retest ouab	HEK counter2
COc1cccc(-c2nnc(NC(=O)c3ccccc3Br)o2)c1	.	.	.	.	.	/	/	/	/	/	/
COc1ccccc1N1CCN(C(=S)NC(=O)c2ccc([N+](=O)[O-])cc2)CC1	/	.	.	/	/	/	/	/	/	/	/
Cc1ccc(Nc2nnc(SCC(=O)Nc3cccc(S(=O)(=O)NC4=NCCCCC4)c3)s2)c(C)c1	.	.	.	.	.	.	.	.	0.0052	0.0168	.
N#C/C(=C\c1ccc(-c2ccccc2Cl)o1)C(=O)Nc1nc2ccccc2s1	.	.	.	6.8	.	.	0.024	.	0.032	0.029	0.034
Cc1ccc(S(=O)(=O)N2C[C@H]3[C@H]4C(=O)N(c5ccccc5)C(=O)[C@H]4C[C@H](OC(=O)NCc4ccccc4)[C@@]3(O)C2)cc1	/	.	.	/	/	/	/	/	/	/	/
C=CCC[C@H](Cc1ccc(F)cc1)C(=O)OC[C@H](Cc1c[nH]c2ccccc12)NC(=O)[C@@H](CC=C)CC(=O)NCCO	/	.	.	/	/	/	/	/	/	/	/
Nc1n[nH]c(S(=O)(=O)CCCc2ccccc2)n1	.	.	.	.	.	/	/	/	/	/	/
O=C(NNC1=C(C(=O)C(F)(F)F)CCC1)c1ccc(Br)cc1	.	.	.	11	.	.	0.024	.	0.015	?	0.012
COC(=O)C1(C)CCCC2(C)c3cc(OC)ccc3C(=O)C(Br)C12 (stereo not given)	/	.	.	/	/	/	/	/	/	/	/
Cn1cc(Cl)c(C(=O)NC(=S)Nc2sc3c(c2C#N)CCCCC3)n1	.	.	.	10.7	.	.	0.0207	?	0.019	0.0333	0.0209
NC(=O)c1ccc(NC(=O)Cc2csc(-c3ccccc3)n2)cc1	.	.	.	.	.	/	/	/	/	/	/
COC(=O)COc1ccc2oc(=O)cc(-c3cc4cccc(OC)c4o3)c2c1	.	.	.	/	/	/	/	/	/	/	/
Cn1c(SCC(=O)NCc2ccccc2)nc2ccccc21	.	.	.	.	.	?	.	.	.	.	.
Cc1ccc(-n2nc(C)c3c(=O)[nH]c(C(F)(F)F)nc32)cc1	.	/	/	.	.	/	/	/	/	/	/
COC(=O)c1ccc2c(=O)n(-c3ccccc3F)c(=S)[nH]c2c1	.	.	.	5.6	.	.	0.018	.	0.012	0.022	0.013
COc1ccc(Cl)cc1C(=O)NNC(=O)C1COc2ccccc2O1 (stereo not given)	.	.	.	39	.	.	0.054	.	0.017	0.043	0.012
